Laboratory results as given in ChEMBL document CHEMBL5058577, “EUbOPEN Chemogenomics Library 2 (Multiplex)” (2022).

System: U2OS
Experiment: Multiplex assay against U2OS
Format: toxicity, cell-based
Details: human
Procedure, shortened: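 With compound added, live cells were imaged on a CQ1 microscope at 37°C and 5% CO2; staining with Hoechst33342, BioTracker Green Microtubule Cytoskeleton Dye, MitoTracker Red and Annexin V Alexa Fluor 680 had been done at seeding. The CellPathfinder machine-learning gating scheme split cells into Hoechst high-intensity objects or normal cells, normal cells into healthy, pyknosed or fragmented nuclei, and pyknosed cells into mitotic or apoptotic. The tubulin, mitochondrial-mass and membrane-permeability phenotypes are per cents of healthy-nucleus cells.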

[1] = 12 h, 1 µM, compound concentration 1 uM, replicate 1
[2] = 12 h, 1 µM, compound concentration 1 uM, replicate 2
[3] = 12 h, 10 µM, compound concentration 10 uM, replicate 1
[4] = 12 h, 10 µM, compound concentration 10 uM, replicate 2
[5] = 24 h, 1 µM, compound concentration 1 uM, replicate 1
[6] = 24 h, 1 µM, compound concentration 1 uM, replicate 2
[7] = 24 h, 10 µM, compound concentration 10 uM, replicate 1
[8] = 24 h, 10 µM, compound concentration 10 uM, replicate 2
[9] = 48 h, 1 µM, compound concentration 1 uM, replicate 1
[10] = 48 h, 1 µM, compound concentration 1 uM, replicate 2
[11] = 48 h, 10 µM, compound concentration 10 uM, replicate 1
[12] = 48 h, 10 µM, compound concentration 10 uM, replicate 2

## Cc1cc(O)c(-c2ccc([C@@H](C)CN(C)C)cc2)c2c1[nH]c(=O)c1sccc12
[1]
  Population Apoptotic (%): 80%
  Population Fragmented Nuclei (%): 38%
  Population Healthy Nuclei (%): 48%
  Population Hoechst High Intensity Objects (%): 4%
  Population Membrane Permeable-Phenotype (%): 21%
  Population Mitochondria Different-Phenotype (%): 17%
  Population Mitotic Cells (%): 19%
  Population Normal (%): 95%
  Population Pyknosed Nuclei (%): 12%
  Population Tubulin-Different-Phenotype (%): 12%
  Total Cell Count: 252
[2]
  Population Apoptotic (%): 70%
  Population Fragmented Nuclei (%): 25%
  Population Healthy Nuclei (%): 63%
  Population Hoechst High Intensity Objects (%): 2%
  Population Membrane Permeable-Phenotype (%): 9%
  Population Mitochondria Different-Phenotype (%): 14%
  Population Mitotic Cells (%): 30%
  Population Normal (%): 97%
  Population Pyknosed Nuclei (%): 11%
  Population Tubulin-Different-Phenotype (%): 14%
  Total Cell Count: 89
[3]
  Population Apoptotic (%): 64%
  Population Fragmented Nuclei (%): 28%
  Population Healthy Nuclei (%): 50%
  Population Hoechst High Intensity Objects (%): 4%
  Population Membrane Permeable-Phenotype (%): 54%
  Population Mitochondria Different-Phenotype (%): 62%
  Population Mitotic Cells (%): 35%
  Population Normal (%): 95%
  Population Pyknosed Nuclei (%): 21%
  Population Tubulin-Different-Phenotype (%): 72%
  Total Cell Count: 222
[4]
  Population Apoptotic (%): 69%
  Population Fragmented Nuclei (%): 20%
  Population Healthy Nuclei (%): 56%
  Population Hoechst High Intensity Objects (%): 8%
  Population Membrane Permeable-Phenotype (%): 22%
  Population Mitochondria Different-Phenotype (%): 61%
  Population Mitotic Cells (%): 30%
  Population Normal (%): 91%
  Population Pyknosed Nuclei (%): 22%
  Population Tubulin-Different-Phenotype (%): 45%
  Total Cell Count: 110
[5]
  Population Apoptotic (%): 92%
  Population Fragmented Nuclei (%): 43%
  Population Healthy Nuclei (%): 34%
  Population Hoechst High Intensity Objects (%): 8%
  Population Membrane Permeable-Phenotype (%): 20%
  Population Mitochondria Different-Phenotype (%): 25%
  Population Mitotic Cells (%): 7%
  Population Normal (%): 91%
  Population Pyknosed Nuclei (%): 21%
  Population Tubulin-Different-Phenotype (%): 19%
  Total Cell Count: 256
[6]
  Population Apoptotic (%): 100%
  Population Fragmented Nuclei (%): 41%
  Population Healthy Nuclei (%): 41%
  Population Hoechst High Intensity Objects (%): 6%
  Population Membrane Permeable-Phenotype (%): 15%
  Population Mitochondria Different-Phenotype (%): 21%
  Population Mitotic Cells (%): 0%
  Population Normal (%): 93%
  Population Pyknosed Nuclei (%): 17%
  Population Tubulin-Different-Phenotype (%): 12%
  Total Cell Count: 83
[7]
  Population Apoptotic (%): 81%
  Population Fragmented Nuclei (%): 36%
  Population Healthy Nuclei (%): 35%
  Population Hoechst High Intensity Objects (%): 9%
  Population Membrane Permeable-Phenotype (%): 16%
  Population Mitochondria Different-Phenotype (%): 70%
  Population Mitotic Cells (%): 18%
  Population Normal (%): 90%
  Population Pyknosed Nuclei (%): 27%
  Population Tubulin-Different-Phenotype (%): 47%
  Total Cell Count: 210
[8]
  Population Apoptotic (%): 82%
  Population Fragmented Nuclei (%): 40%
  Population Healthy Nuclei (%): 31%
  Population Hoechst High Intensity Objects (%): 12%
  Population Membrane Permeable-Phenotype (%): 25%
  Population Mitochondria Different-Phenotype (%): 62%
  Population Mitotic Cells (%): 17%
  Population Normal (%): 87%
  Population Pyknosed Nuclei (%): 28%
  Population Tubulin-Different-Phenotype (%): 34%
  Total Cell Count: 118
[9]
  Population Apoptotic (%): 96%
  Population Fragmented Nuclei (%): 53%
  Population Healthy Nuclei (%): 18%
  Population Hoechst High Intensity Objects (%): 17%
  Population Membrane Permeable-Phenotype (%): 23%
  Population Mitochondria Different-Phenotype (%): 25%
  Population Mitotic Cells (%): 3%
  Population Normal (%): 82%
  Population Pyknosed Nuclei (%): 27%
  Population Tubulin-Different-Phenotype (%): 25%
  Total Cell Count: 250
[10]
  Population Apoptotic (%): 100%
  Population Fragmented Nuclei (%): 64%
  Population Healthy Nuclei (%): 19%
  Population Hoechst High Intensity Objects (%): 15%
  Population Membrane Permeable-Phenotype (%): 35%
  Population Mitochondria Different-Phenotype (%): 35%
  Population Mitotic Cells (%): 0%
  Population Normal (%): 84%
  Population Pyknosed Nuclei (%): 15%
  Total Cell Count: 120
[11]
  Population Apoptotic (%): 96%
  Population Fragmented Nuclei (%): 50%
  Population Healthy Nuclei (%): 17%
  Population Hoechst High Intensity Objects (%): 20%
  Population Membrane Permeable-Phenotype (%): 25%
  Population Mitochondria Different-Phenotype (%): 45%
  Population Mitotic Cells (%): 3%
  Population Normal (%): 79%
  Population Pyknosed Nuclei (%): 31%
  Population Tubulin-Different-Phenotype (%): 32%
  Total Cell Count: 220
[12]
  Population Apoptotic (%): 100%
  Population Fragmented Nuclei (%): 54%
  Population Healthy Nuclei (%): 13%
  Population Hoechst High Intensity Objects (%): 15%
  Population Membrane Permeable-Phenotype (%): 64%
  Population Mitochondria Different-Phenotype (%): 50%
  Population Mitotic Cells (%): 0%
  Population Normal (%): 84%
  Population Tubulin-Different-Phenotype (%): 64%
  Total Cell Count: 120
